Reference: ChEMBL document CHEMBL5055621, “Synthesis and Characterization of the Novel Rodent-Active and CNS-Penetrant P2X7 Receptor Antagonist Lu AF27139” (J Med Chem, 2021)
Converted amounts (≈) assume the structure as drawn.

Experiments:
Cytochrome P450 2B6 = target: T1, Cytochrome P450 2B6 (Homo sapiens, UniProt P20813); assay: Inhibition of CYP2B6 (unknown origin) upto 25 uM; format: ADME
T1 sequence (P20813 whole entry): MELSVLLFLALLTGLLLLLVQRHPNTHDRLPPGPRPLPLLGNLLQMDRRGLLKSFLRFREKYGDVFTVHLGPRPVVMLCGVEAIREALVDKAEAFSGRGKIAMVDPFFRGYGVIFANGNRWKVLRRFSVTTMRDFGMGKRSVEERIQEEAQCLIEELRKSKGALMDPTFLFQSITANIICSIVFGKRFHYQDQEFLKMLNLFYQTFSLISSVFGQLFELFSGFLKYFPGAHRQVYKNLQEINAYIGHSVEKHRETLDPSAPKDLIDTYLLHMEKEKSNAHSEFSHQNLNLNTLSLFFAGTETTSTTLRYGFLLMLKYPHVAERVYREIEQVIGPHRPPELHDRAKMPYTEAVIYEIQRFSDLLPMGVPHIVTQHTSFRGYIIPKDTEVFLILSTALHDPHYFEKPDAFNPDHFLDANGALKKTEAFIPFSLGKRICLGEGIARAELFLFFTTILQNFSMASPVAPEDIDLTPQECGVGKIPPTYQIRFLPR

[1] = Metabolic stability in human hepatocytes assessed as intrinsic clearance at 1 uM measured after 2 hrs; format: ADME, cell-based, Hepatocyte; conditions: read-out: CLH (converted)
[2] = target: Voltage-dependent L-type calcium channel subunit alpha-1C (Homo sapiens, UniProt Q13936); assay: Inhibition of human Cav1.2 at 10 uM
Voltage-dependent L-type calcium channel subunit alpha-1C, sequence (Q13936 whole entry): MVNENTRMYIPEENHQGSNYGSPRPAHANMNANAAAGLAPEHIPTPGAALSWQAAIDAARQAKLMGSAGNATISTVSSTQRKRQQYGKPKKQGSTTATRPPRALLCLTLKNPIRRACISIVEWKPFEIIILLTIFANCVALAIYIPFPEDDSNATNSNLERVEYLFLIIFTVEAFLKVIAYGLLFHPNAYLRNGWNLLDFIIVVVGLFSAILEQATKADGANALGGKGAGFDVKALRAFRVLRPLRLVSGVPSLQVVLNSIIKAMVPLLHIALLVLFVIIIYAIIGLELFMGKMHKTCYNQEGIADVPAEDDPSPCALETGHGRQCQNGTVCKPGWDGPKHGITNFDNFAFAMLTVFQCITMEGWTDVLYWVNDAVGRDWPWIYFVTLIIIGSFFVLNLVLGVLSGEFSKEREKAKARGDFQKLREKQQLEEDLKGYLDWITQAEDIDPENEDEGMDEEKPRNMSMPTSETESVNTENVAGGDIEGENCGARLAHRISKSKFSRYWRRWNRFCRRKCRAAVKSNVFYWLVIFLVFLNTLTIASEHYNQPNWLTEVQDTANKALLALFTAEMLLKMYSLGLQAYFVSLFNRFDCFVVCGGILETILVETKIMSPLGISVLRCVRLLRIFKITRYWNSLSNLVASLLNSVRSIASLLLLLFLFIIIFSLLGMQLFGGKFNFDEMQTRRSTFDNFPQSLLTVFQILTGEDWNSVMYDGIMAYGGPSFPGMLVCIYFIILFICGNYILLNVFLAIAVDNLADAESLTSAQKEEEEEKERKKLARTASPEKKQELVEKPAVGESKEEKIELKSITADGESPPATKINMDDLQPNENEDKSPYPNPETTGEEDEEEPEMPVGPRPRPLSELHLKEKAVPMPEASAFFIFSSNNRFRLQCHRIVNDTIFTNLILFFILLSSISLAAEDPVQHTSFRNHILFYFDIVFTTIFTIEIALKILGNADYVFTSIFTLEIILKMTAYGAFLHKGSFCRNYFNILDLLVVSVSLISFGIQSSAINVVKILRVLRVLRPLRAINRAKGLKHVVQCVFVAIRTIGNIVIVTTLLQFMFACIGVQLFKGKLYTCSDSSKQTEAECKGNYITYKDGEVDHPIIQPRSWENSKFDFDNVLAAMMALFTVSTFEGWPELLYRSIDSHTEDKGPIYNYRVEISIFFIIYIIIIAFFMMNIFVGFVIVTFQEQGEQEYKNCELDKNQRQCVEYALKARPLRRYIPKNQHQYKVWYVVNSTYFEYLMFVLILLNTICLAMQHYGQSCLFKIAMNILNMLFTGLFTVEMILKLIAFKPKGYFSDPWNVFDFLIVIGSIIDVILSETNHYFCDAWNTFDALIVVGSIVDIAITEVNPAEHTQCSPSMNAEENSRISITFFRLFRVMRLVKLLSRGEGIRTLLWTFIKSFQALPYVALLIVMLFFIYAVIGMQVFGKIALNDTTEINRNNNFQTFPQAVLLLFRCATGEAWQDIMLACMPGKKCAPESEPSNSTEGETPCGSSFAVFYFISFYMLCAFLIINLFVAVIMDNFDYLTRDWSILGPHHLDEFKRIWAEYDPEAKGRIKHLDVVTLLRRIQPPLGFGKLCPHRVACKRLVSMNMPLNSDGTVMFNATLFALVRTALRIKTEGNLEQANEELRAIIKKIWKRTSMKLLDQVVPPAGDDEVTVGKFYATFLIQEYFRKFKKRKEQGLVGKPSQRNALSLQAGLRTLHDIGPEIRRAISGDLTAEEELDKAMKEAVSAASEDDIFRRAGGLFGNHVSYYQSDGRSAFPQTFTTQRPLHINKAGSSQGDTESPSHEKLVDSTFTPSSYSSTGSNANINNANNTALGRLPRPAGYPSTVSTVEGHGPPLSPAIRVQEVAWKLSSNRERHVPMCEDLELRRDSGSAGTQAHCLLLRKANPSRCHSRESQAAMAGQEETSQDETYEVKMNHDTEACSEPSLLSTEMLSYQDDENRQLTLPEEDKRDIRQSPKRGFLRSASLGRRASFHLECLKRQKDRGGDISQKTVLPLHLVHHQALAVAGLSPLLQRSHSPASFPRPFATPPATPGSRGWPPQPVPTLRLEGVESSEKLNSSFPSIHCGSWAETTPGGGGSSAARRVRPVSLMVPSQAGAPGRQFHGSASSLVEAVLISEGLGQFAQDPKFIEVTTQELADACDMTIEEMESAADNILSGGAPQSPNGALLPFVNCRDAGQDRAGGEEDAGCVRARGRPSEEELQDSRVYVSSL
Outline: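 Human Nav1.5, Cav1.2 and KCNQ1/minK channels were tested at 10 μM.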

[3] = Absolute oral bioavailability in rat at 2 mg/kg; format: ADME, organism-based; conditions: in vivo
Outline: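 Rats received 1 mg/kg iv or 2 mg/kg po. The plasma concentration–time profile was analysed by a noncompartmental model to give half-life, Cmax, Tmax and absolute oral bioavailability.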

Cytochrome P450 2C8 = target: T2, Cytochrome P450 2C8 (Homo sapiens, UniProt P10632); assay: Inhibition of CYP2C8 (unknown origin) upto 25 uM; format: ADME
T2 sequence (P10632 whole entry): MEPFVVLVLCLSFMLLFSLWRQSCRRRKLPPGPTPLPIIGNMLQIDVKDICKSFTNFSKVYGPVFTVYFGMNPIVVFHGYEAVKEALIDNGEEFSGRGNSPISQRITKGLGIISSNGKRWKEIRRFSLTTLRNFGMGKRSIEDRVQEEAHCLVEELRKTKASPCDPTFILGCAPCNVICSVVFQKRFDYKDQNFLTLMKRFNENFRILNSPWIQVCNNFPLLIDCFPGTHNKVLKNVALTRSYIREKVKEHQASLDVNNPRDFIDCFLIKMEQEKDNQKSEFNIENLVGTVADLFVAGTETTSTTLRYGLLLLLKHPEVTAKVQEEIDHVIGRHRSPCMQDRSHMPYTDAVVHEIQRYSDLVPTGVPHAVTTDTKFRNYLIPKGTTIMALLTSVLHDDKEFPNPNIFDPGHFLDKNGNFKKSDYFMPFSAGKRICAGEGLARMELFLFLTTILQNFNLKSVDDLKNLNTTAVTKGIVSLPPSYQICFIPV

P2X purinoceptor 7 = target: T3, P2X purinoceptor 7 (Mus musculus, UniProt Q9Z1M0); assay: Displacement of [3H]-A-804598 from mouse P2X7 receptor expressed in HEK293 cell membrane by in vitro binding assay; format: cell membranes
T3 sequence (Q9Z1M0 whole entry): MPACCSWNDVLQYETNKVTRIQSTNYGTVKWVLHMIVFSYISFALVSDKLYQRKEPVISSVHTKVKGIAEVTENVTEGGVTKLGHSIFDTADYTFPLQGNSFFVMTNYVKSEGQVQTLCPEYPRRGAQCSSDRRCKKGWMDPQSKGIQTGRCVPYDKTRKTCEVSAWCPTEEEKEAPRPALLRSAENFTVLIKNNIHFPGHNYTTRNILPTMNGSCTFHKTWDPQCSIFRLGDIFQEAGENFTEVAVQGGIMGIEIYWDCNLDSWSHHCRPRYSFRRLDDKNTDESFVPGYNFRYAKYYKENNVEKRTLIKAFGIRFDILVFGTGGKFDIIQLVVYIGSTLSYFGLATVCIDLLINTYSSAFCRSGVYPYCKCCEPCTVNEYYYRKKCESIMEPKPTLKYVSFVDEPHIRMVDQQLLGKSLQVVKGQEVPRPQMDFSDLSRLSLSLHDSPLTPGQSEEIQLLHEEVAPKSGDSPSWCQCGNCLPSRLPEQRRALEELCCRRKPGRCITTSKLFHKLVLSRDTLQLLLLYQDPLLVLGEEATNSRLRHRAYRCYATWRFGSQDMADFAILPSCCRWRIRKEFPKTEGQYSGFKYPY

Cytochrome P450 3A4 = Cytochrome P450 3A4 (Homo sapiens, UniProt P08684); assay: Time dependent inhibition of CYP3A4 (unknown origin) upto 25 uM; format: ADME
Cytochrome P450 3A4, sequence (P08684 whole entry): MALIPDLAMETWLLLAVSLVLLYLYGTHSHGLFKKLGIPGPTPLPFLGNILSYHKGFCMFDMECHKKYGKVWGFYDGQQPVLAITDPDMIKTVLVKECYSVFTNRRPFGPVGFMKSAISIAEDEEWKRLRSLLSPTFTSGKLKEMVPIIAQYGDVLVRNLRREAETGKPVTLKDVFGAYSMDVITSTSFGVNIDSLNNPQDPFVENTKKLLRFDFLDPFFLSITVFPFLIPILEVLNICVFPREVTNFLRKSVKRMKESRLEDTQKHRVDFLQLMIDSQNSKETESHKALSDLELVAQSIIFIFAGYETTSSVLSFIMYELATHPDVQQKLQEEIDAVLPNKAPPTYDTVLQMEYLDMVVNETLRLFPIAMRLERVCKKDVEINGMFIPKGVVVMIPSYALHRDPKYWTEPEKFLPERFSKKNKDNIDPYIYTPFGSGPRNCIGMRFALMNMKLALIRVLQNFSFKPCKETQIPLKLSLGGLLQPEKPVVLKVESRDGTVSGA

Cytochrome P450 2C9 = Cytochrome P450 2C9 (Homo sapiens, UniProt P11712); assay: Time dependent inhibition of CYP2C9 (unknown origin) upto 25 uM; format: ADME
Cytochrome P450 2C9, sequence (P11712 whole entry): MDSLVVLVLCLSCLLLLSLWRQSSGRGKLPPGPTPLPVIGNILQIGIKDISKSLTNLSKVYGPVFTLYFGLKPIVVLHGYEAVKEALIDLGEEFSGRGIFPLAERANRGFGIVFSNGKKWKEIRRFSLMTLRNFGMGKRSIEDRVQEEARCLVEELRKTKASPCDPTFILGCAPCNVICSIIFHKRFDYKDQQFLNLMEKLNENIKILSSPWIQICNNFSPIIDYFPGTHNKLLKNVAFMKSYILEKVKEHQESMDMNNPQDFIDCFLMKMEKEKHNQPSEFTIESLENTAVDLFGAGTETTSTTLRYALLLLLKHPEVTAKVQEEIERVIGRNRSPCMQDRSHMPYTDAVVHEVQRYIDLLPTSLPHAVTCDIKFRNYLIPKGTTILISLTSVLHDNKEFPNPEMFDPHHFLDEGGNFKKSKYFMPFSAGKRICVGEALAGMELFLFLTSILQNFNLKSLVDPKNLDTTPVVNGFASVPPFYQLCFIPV

Cytochrome P450 2D6 [4] = target: T4, Cytochrome P450 2D6 (Homo sapiens, UniProt P10635); assay: Inhibition of CYP2D6 (unknown origin) upto 25 uM; format: ADME
T4 sequence (P10635 whole entry): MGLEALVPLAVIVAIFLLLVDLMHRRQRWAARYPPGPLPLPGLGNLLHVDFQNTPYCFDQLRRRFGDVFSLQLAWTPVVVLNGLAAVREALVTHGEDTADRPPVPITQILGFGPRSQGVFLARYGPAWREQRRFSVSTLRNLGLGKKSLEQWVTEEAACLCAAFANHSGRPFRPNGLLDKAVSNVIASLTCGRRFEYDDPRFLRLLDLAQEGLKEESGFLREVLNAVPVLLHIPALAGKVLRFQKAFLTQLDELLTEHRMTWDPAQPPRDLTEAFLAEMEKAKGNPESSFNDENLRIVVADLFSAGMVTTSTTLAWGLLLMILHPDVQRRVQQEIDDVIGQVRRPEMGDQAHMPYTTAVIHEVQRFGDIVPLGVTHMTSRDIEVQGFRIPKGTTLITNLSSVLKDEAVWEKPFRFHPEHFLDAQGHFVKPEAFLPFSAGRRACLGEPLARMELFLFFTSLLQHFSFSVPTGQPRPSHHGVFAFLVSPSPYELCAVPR

[5] = Metabolic stability in rat hepatocytes assessed as intrinsic clearance at 1 uM measured after 2 hrs; format: ADME, cell-based, Hepatocyte; conditions: read-out: CLH (converted)
[6] = Tmax in female mouse at 100 mg/kg, po administered as single dose; conditions: in vivo
[7] = target: Adenosine receptor A2a (Homo sapiens) (UniProt P29274); assay: Displacement of [3H]-CGS 21680 from human recombinant adenosine A2A receptor at 10 uM after 120 mins by scintillation counting analysis relative to control
Adenosine receptor A2a (Homo sapiens), sequence (P29274 whole entry): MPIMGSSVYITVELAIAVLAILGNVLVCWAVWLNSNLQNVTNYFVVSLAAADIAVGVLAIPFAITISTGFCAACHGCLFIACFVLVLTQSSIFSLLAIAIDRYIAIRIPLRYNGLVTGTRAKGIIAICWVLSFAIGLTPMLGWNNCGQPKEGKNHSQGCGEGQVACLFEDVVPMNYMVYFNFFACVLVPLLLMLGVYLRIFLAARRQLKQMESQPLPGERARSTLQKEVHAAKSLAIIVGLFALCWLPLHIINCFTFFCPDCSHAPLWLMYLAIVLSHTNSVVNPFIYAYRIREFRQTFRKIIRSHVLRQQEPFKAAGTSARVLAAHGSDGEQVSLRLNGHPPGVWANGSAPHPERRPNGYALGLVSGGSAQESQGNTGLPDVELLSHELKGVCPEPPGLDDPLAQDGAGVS

[8] = Inhibition of BzATP-induced current in rat primary microglia cells measured after repeated BzATP treatment at -60 mV at 30 nM by whole cell patch clamp assay relative to control; format: functional
Outline: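 Rat primary microglia were whole-cell patch-clamped at −60 mV (external pH 7.4 with 1.8 mM CaCl2; CsCl/EGTA internal pH 7.2). Currents came from 10 s applications of 300 μM BzATP, applied repeatedly. Compound was applied by gravity via capillary for 60 s, and inhibition was taken relative to the control response.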

Cytochrome P450 2C19 = Cytochrome P450 2C19 (Homo sapiens, UniProt P33261); assay: Inhibition of CYP2C19 (unknown origin) upto 25 uM; format: ADME
Cytochrome P450 2C19, sequence (P33261 whole entry): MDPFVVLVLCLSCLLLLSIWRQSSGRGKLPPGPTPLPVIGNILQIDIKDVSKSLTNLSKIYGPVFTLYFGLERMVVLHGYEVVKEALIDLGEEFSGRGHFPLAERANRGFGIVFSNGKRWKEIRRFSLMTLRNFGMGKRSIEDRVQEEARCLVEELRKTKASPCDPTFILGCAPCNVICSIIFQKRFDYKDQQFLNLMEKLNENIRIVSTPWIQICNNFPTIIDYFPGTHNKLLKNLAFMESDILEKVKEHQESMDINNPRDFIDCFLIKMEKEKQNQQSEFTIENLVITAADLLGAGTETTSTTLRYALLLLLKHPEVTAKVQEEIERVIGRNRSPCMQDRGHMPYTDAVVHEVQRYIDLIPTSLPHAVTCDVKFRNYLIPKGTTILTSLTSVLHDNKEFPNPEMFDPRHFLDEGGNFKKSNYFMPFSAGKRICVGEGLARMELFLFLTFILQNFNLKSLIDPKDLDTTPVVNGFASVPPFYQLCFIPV

Cytochrome P450 2D6 [9] = target: T4, Cytochrome P450 2D6; assay: Time dependent inhibition of CYP2D6 (unknown origin) upto 25 uM; format: ADME
[10] = Thermodynamic solubility of the compound by shake flask HPLC method; format: physicochemical; conditions: read-out: Therm_solubility
Outline: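 Thermodynamic solubility was measured by shake flask with HPLC quantification.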

[11] = Cmax in male rat at 150 mg/kg, po after 7 days; format: ADME, organism-based; set-up: dose 150 mg/kg, time 7 day, route po; conditions: in vivo
[12] = Inhibition of BzATP-induced IL-1beta in mouse primary microglia cells primed with LPS measured after repeated BzATP treatment by microplate reader; format: functional, tissue-based
Outline: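 Cortical microglia from rat (P3 pups) or mouse were plated 1 day before assay and primed with 3 EU/mL LPS for 3.5 h. Compound was added for 30 min, then BzATP (1 mM) for 30 min at 37 °C. IL-1β was measured by MesoScale assay, normalised to BCA protein, and given as mean ± SD.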

- inhibition (INH) (Cytochrome P450 2B6): Not Active
- CLint scaled at 1 µM [1]: 14.2 mL/min/kg
- bioavailability [3]: ≥ 100%
- inhibition (INH) (Cytochrome P450 2C8): Not Active
- Ki (P2X purinoceptor 7): 180 nM
- TDI (Cytochrome P450 3A4): Not Active
- TDI (Cytochrome P450 2C9): Not Active
- inhibition (INH) (Cytochrome P450 2D6 [4]): Not Active
- CLint scaled at 1 µM [5]: 80 mL/min/kg
- Tmax [6]: 1 h
- inhibition [7]: 34%
- inhibition (INH) (Cytochrome P450 2C19): Not Active
- TDI (Cytochrome P450 2D6 [9]): Not Active
- solubility thermodynamic [10]: 16 µg/mL (≈ 32.1 µM)
- Cmax [11]: 39.6 µM
- IC50 [12]: 26 nM
Compound: O=C(NC[C@H](c1ccc(Cl)cc1)N1CCOCC1)c1sc(-c2ncccn2)nc1C(F)(F)F
- inhibition (INH) [2]: Not Active
- inhibition at 0.03 µM [8]: 67%
